Results on 27 compounds are retold here after ChEMBL document CHEMBL2331450, “Potent BRAF kinase inhibitors based on 2,4,5-trisubstituted imidazole with naphthyl and benzothiophene 4-substituents” (Bioorg Med Chem, 2013).

Assay [1] addresses T1, Serine/threonine-protein kinase B-raf (Homo sapiens, UniProt P15056, V600E). In words: Inhibition of human recombinant N-terminal His-tagged BRAF V600E mutant expressed in Sf9 cells using GST-tagged MEK1 and ATP as substrate incubated for 10 mins prior to ATP addition measured after 45 mins by DELFIA assay. The gist of the method:
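Enzyme assay with the V600E BRAF mutant in vitro; inhibition reported as IC50.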

Assay [2] in a line: Antiproliferative activity against human WM266.4 cells after 6 days by SRB assay. The class given is functional. To be noted: WM 266-4, 144 h. The method, boiled down:
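BRAF-dependent WM266.4 melanoma cells; growth inhibition read by SRB staining and reported as GI50.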

Assay [3] has as its target T1, Serine/threonine-protein kinase B-raf. In words: Inhibition of BRAF V600E mutant in human WM266.4 cells assessed as inhibition of ERK phosphorylation after 6 hrs by DELFIA assay. The format is cell-based. The method, boiled down:
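In BRAF-dependent WM266.4 cells, inhibition of ERK phosphorylation measured in a cellular assay and reported as IC50.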

T1 sequence (P15056 2-766 V600E limits assumed): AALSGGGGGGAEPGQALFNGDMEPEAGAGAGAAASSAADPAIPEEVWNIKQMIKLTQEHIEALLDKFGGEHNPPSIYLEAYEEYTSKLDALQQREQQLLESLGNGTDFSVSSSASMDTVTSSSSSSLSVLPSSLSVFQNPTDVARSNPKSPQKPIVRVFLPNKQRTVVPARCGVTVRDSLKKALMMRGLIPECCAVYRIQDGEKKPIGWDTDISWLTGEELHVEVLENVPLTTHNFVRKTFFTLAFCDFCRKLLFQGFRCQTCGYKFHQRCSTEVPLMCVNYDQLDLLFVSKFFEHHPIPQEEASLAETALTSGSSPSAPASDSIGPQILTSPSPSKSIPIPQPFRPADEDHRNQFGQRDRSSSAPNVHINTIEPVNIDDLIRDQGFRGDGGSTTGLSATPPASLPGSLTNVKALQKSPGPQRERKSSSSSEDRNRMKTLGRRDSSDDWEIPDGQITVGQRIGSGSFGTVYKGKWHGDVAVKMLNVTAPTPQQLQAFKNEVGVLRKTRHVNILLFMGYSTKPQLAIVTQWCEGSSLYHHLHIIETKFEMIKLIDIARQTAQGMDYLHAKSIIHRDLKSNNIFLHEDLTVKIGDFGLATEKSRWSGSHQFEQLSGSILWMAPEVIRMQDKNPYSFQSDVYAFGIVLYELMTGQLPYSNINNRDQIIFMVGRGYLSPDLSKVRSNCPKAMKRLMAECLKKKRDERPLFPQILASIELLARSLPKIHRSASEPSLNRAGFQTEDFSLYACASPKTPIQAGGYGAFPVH

For the compound `CN(C)CCOc1ccc(-c2nc(-c3ccc4cc(O)ccc4c3)c(-c3ccncc3)[nH]2)cc1`, the IC50 (commonly the concentration that gives 50% inhibition) in assay [1] is 8.8 µM; in assay [3], 14 µM. Also, in assay [2], halving of growth (GI50) required 4.3 µM.
The like results for `CN(C)CCOc1ccc(-c2nc(-c3ccc4c(O)c(Cl)ccc4c3)c(-c3ccncc3)[nH]2)cc1` were, in that order, 0.042 µM, 1.25 µM and 1.1 µM.
For `CN(C)CCOc1ccc(-c2nc(-c3ccc4c(O)c(F)ccc4c3)c(-c3ccncc3)[nH]2)cc1`, in that order: 0.029 µM, 0.25 µM and 11 µM.
As for `CN(C)CCOc1ccc(-c2nc(-c3ccc4ccc(=O)[nH]c4c3)c(-c3ccncc3)[nH]2)cc1`, the IC50 in assay [1] is > 100 µM.
Still for that read-out and setting: with `CN(C)CCOc1ccc(-c2nc(-c3ccc4[nH]c(=O)ccc4c3)c(-c3ccncc3)[nH]2)cc1` the figure was > 100 µM.
As for `CN(C)CCOc1ccc(-c2nc(-c3ccc4c(=O)[nH]ccc4c3)c(-c3ccncc3)[nH]2)cc1`, the IC50 in assay [1] was > 10 µM.
With `CN(C)CCOc1ccc(-c2nc(-c3ccc4c(N)nccc4c3)c(-c3ccncc3)[nH]2)cc1`, the IC50 in assay [1] came out at 1.1 µM; in assay [3] it was 5.1 µM. In addition, the concentration for 50% growth inhibition (GI50) (commonly the concentration at which growth is held to half of that of the control) in assay [2] amounted to 5.7 µM.
As to `CN(C)CCOc1ccc(-c2nc(-c3ccc4cc(F)ccc4c3)c(-c3ccncc3)[nH]2)cc1`, the IC50 in assay [1] was > 10 µM.
Same read-out and setting: with `CN(C)CCOc1ccc(-c2nc(-c3ccc4cc(C(=O)O)ccc4c3)c(-c3ccncc3)[nH]2)cc1` the figure was > 10 µM.
Regarding `CN(C)CCOc1ccc(-c2nc(-c3ccc(Cl)c(Cl)c3)c(-c3ccncc3)[nH]2)cc1`, the IC50 in assay [1] stood at 0.58 µM; in assay [3], 5.9 µM. Further, growth in assay [2] was halved (GI50) at 1.6 µM.
Turning to `CN(C)CCOc1ccc(-c2nc(-c3ccc(F)c(Cl)c3)c(-c3ccncc3)[nH]2)cc1`, in assay [1], the IC50 is > 10 µM.
As for `CN(C)CCOc1ccc(-c2nc(-c3ccc4c(CO)coc4c3)c(-c3ccncc3)[nH]2)cc1`, the IC50 in assay [1] is > 10 µM.
The same measure, in the same setting: with `CN(C)CCOc1ccc(-c2nc(-c3ccc4c(C(N)=O)coc4c3)c(-c3ccncc3)[nH]2)cc1` the figure was > 10 µM.
Take `CN(C)CCOc1ccc(-c2nc(-c3ccc4c(C=O)csc4c3)c(-c3ccncc3)[nH]2)cc1`: in assay [1], the IC50 was > 10 µM.
Same read-out and setting: with `CN(C)CCOc1ccc(-c2nc(-c3ccc4c(CO)csc4c3)c(-c3ccncc3)[nH]2)cc1` the figure was > 10 µM.
Take `CN(C)CCOc1ccc(-c2nc(-c3ccc4c([C@@H](O)C(F)(F)F)csc4c3)c(-c3ccncc3)[nH]2)cc1`: the IC50 in assay [1] was 0.19 µM; in assay [3], 2.3 µM. The GI50 in assay [2] amounted to 2.1 µM.
As to `CCCSc1csc2cc(-c3nc(-c4ccc(OCCN(C)C)cc4)[nH]c3-c3ccncc3)ccc12`, the IC50 is 9.4 µM in assay [1] and 31 µM in assay [3]. Further, growth in assay [2] was halved (GI50) at 2.3 µM.
With `CCC[S+]([O-])c1csc2cc(-c3nc(-c4ccc(OCCN(C)C)cc4)[nH]c3-c3ccncc3)ccc12` (configuration not stated), the IC50 in assay [1] was > 10 µM.
With `CSc1csc2cc(-c3nc(-c4ccc(OCCN(C)C)cc4)[nH]c3-c3ccncc3)ccc12`, in assay [1], the IC50 came out at 14 µM.
Consider `CN(C)CCOc1ccc(-c2nc(-c3ccc4c([S+](C)[O-])csc4c3)c(-c3ccncc3)[nH]2)cc1` (configuration not stated), for which the IC50 in assay [1] was > 10 µM.
Turning to `CN(C)CCOc1ccc(-c2nc(-c3ccc4ccc(O)cc4c3)c(-c3ccncc3)[nH]2)cc1`, the IC50 in assay [1] was found to be 1.4 µM; in assay [3], 3.6 µM. The 50% growth inhibitory concentration (GI50) in assay [2] came to 3.2 µM.
For `CN(C)CCOc1ccc(-c2nc(-c3ccc4c(O)cccc4c3)c(-c3ccncc3)[nH]2)cc1`, the IC50 in assay [1] stood at 0.009 µM; in assay [3], 0.39 µM. The same compound displayed a GI50 in assay [2] of 0.22 µM.
In the case of `CCC(O)c1csc2cc(-c3nc(-c4ccc(OCCN(C)C)cc4)[nH]c3-c3ccncc3)ccc12` (racemic), the IC50 in assay [1] was > 10 µM.
Still for that read-out and setting: the figure for `CN(C)CCOc1ccc(-c2nc(-c3ccc4c(C(O)C(F)(F)C(F)(F)F)csc4c3)c(-c3ccncc3)[nH]2)cc1` (racemic) is > 10 µM.
As for `CN(C)CCOc1ccc(-c2nc(-c3ccc4c(C(O)C(F)(F)F)csc4c3)c(-c3ccncc3)[nH]2)cc1` (racemic), the figures for the IC50 in assay [1] and in assay [3] were 0.33 µM and 2.7 µM, respectively. Besides, the GI50 in assay [2] came to 3.1 µM.
Turning to `CN(C)CCOc1ccc(-c2nc(-c3ccc4sc(C(O)C(F)(F)F)cc4c3)c(-c3ccncc3)[nH]2)cc1` (racemic), the IC50 in assay [1] was > 10 µM.
For the compound `CN(C)CCOc1ccc(-c2nc(-c3ccc(C(O)C(F)(F)F)cc3)c(-c3ccncc3)[nH]2)cc1` (racemic), the IC50 in assay [1] is > 10 µM.
